According to ChEMBL document CHEMBL3862037 (J Med Chem, 2016):

Experiments:
[1] = target: Sodium-dependent dopamine transporter (Rattus norvegicus, UniProt P23977); assay: Displacement of [3H]WIN35,428 from DAT in Sprague-Dawley rat brain membranes incubated for 120 mins by radioligand binding assay; assay type: cell membranes, Membrane
[2] = target: Sodium-dependent serotonin transporter (Rattus norvegicus, UniProt P31652); assay: Displacement of [3H]citalopram from SERT in Sprague-Dawley rat brain stem membranes incubated for 60 mins by radioligand binding assay; assay type: tissue-based
Rattus norvegicus [3] = species: Rattus norvegicus; assay: Selectivity index, ratio of Ki for NET in Sprague-Dawley rat frontal cortex membranes to Ki for DAT in Sprague-Dawley rat brain membranes; assay type: cell membranes
Rattus norvegicus [4] = species: Rattus norvegicus; assay: Selectivity index, ratio of Ki for SERT in Sprague-Dawley rat brain stem membranes to Ki for DAT in Sprague-Dawley rat brain membranes; assay type: cell membranes
[5] = Stability in mouse liver microsomes assessed as compound degradation at 10 uM in presence of NADPH regenerating system measured < 30 mins mins by LC/MS/MS method; assay type: ADME; settings: 0.5 h
Method in brief: (§1)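 Mouse liver microsomes (0.5 mg/mL) in 100 mM potassium phosphate pH 7.4 with NADPH regenerating system. Compound at 10 µM final; testosterone as positive control. Parent compound loss followed over time by LC/MS/MS on a C18 column with formic acid/acetonitrile gradient.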

D(2) dopamine receptor [6] = target: T1, D(2) dopamine receptor (Homo sapiens, UniProt P14416); assay: Displacement of [3H]N-methylspiperone from human D2R expressed in HEK293 cell membranes incubated for 1 hr by radioligand binding assay
Method in brief: (§2)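 Membranes from HEK293 cells stably expressing human D2R (20 µg protein) or D4R (30 µg protein). Buffer: EBSS with 0.2 mM sodium metabisulfite and 0.4 nM [3H]N-methylspiperone. Test compound at 11 half-log dilutions (100 µM–100 pM or 10 µM–10 pM) in 30% DMSO vehicle. Incubated 1 h at room temperature; nonspecific binding with 10 µM butaclamol.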

D(4) dopamine receptor = target: T2, D(4) dopamine receptor (Homo sapiens, UniProt P21917); assay: Displacement of [3H]N-methylspiperone from human D4R expressed in HEK293 cell membranes incubated for 1 hr by radioligand binding assay; method in brief: as §2
T2 sequence (P21917 whole entry): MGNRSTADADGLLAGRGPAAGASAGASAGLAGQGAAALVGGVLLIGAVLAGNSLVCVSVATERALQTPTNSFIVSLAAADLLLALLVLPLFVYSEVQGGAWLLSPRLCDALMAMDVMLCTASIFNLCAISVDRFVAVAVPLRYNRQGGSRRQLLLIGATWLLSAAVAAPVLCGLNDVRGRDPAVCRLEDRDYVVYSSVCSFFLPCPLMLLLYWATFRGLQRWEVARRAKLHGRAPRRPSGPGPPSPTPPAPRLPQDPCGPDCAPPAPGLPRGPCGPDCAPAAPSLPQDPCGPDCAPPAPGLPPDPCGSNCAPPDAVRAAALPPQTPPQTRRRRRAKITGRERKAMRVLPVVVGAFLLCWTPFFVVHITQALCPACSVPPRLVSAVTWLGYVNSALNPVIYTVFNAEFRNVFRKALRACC

[7] = Displacement of [3H]nisoxetine from NET in Sprague-Dawley rat frontal cortex membranes incubated for 180 mins by radioligand binding assay; set-up: species or system Membrane
D(3) dopamine receptor = D(3) dopamine receptor (Homo sapiens, UniProt P35462); assay: Displacement of [3H]N-methylspiperone from human D3R expressed in HEK293 cell membranes incubated for 1 hr by radioligand binding assay
D(2) dopamine receptor [8] = target: T1, D(2) dopamine receptor; assay: Antagonist activity at DRD2 (unknown origin) expressed in HEK293T cells transfected with Galphai1-RLuc8 and gamma2-GFP10 assessed as inhibition of quinpirole-induced Gi1 activation pre-incubated with quinpirole for 10 mins before compound incubation for 10 mins by BRET assay; assay type: cell-based, HEK-293T
Method in brief: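 HEK-293T cells co-transfected with Flag-tagged D2 receptor, RLuc8-fused Gαi1, GFP10-fused Gγ and untagged Gβ, using constant total plasmid DNA at various partner ratios. Cells preincubated 10 min with 1 µM quinpirole, then 10 min with test compound. Read-out: BRET as fluorescence at 535 nm after 5 µM coelenterazine 400a.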

[9] = Displacement of [3H]WIN35,428 from human DAT Y156F mutant expressed in COS7 cell membranes incubated for >90 mins by radioligand binding assay; settings: cos-7
[10] = target: Sodium-dependent dopamine transporter (Homo sapiens, UniProt Q01959); assay: Displacement of [3H]WIN35,428 from wild type human DAT expressed in COS7 cell membranes incubated for >90 mins by radioligand binding assay; set-up: species or system COS-7
[11] = Stability in mouse liver microsomes assessed as half life at 10 uM in presence of NADPH regenerating system by LC/MS/MS method; assay type: ADME; settings: liver microsomes; method in brief: as §1
[12] = Stability in mouse liver microsomes assessed as compound remaining at 10 uM in absence of NADPH regenerating system measured after 60 mins by LC/MS/MS method; assay type: ADME, microsome; settings: read-out: Stability
[13] = Stability in mouse liver microsomes assessed as compound remaining at 10 uM in presence of NADPH regenerating system measured up to 70 mins by LC/MS/MS method; assay type: ADME; settings: read-out: Stability
[14] = target: Sigma non-opioid intracellular receptor 1 (Cavia porcellus, UniProt Q60492); assay: Displacement of [3H](+)-pentazocine from sigma1 receptor in whole-guinea pig brain minus cerebellum homogenates incubated for 120 mins by radioligand binding assay
Method in brief: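 Guinea pig whole-brain (minus cerebellum) membranes, 8.0 mg OWW per tube, in 50 mM Tris-HCl pH 8.0 with 3 nM [3H](+)-pentazocine. Incubated 120 min at room temperature. Nonspecific binding defined by haloperidol. Stopped by GF/B filtration and scintillation counting. IC50 from nonlinear regression, converted to Ki. At least three independent experiments, each in triplicate.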

[15] = Induction of locomotor activity in C57BL/6J mouse assessed as increase in traveled distance every 10 mins at 10 mg/kg, ip; assay type: organism-based; settings: in vivo
[16] = Induction of locomotor activity in C57BL/6J mouse assessed as increase in traveled distance every 10 mins at 10 to 30 mg/kg, ip; assay type: organism-based; settings: in vivo

Chain of Sodium-dependent serotonin transporter (P31652 whole entry): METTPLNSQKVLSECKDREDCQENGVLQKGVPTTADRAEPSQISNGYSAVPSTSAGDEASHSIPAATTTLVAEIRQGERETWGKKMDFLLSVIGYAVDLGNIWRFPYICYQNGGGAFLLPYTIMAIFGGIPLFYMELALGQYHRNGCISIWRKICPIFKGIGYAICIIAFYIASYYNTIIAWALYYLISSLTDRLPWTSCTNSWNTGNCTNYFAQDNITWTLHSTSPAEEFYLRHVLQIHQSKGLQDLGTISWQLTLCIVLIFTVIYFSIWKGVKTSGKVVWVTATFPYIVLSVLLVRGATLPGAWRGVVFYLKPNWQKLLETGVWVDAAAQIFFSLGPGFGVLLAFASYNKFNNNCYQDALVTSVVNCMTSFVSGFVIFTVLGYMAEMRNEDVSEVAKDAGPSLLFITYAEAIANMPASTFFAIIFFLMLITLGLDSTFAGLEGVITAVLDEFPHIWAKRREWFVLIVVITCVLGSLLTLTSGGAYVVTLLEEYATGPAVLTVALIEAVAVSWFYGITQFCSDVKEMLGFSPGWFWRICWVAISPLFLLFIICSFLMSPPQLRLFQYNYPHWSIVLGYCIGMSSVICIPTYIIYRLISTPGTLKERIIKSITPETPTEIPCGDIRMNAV
Chain of Sodium-dependent dopamine transporter (Rattus norvegicus, UniProt P23977) (P23977 whole entry): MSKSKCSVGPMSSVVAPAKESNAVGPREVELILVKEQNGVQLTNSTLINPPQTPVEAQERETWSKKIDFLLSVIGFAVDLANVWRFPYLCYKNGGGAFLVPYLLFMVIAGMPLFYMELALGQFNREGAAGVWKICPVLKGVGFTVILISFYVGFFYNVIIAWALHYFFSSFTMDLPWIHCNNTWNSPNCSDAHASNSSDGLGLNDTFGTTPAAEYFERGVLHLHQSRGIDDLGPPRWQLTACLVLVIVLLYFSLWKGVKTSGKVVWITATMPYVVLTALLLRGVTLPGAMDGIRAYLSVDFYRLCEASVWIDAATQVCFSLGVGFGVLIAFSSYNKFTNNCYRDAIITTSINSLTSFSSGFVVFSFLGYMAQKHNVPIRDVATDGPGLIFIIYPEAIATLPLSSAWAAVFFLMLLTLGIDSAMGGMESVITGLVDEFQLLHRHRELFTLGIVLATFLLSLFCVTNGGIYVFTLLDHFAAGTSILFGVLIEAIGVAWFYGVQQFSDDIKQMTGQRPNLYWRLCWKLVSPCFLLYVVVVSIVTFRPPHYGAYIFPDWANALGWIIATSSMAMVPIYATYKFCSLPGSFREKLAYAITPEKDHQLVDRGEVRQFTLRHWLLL
T1 sequence (P14416 whole entry): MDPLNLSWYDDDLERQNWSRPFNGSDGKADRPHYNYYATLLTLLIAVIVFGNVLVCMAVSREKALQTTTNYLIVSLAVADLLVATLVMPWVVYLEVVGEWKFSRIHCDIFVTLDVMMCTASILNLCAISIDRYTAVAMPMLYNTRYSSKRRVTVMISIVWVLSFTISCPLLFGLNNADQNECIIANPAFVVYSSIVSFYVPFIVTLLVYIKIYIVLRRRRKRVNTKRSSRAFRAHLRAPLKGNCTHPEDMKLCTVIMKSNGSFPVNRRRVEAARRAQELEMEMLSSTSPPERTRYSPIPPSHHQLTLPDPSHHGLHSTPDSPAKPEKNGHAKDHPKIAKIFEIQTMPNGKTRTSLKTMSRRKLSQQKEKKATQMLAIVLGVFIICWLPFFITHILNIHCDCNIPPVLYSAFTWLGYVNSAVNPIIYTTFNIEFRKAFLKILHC
Chain of D(3) dopamine receptor (P35462 whole entry): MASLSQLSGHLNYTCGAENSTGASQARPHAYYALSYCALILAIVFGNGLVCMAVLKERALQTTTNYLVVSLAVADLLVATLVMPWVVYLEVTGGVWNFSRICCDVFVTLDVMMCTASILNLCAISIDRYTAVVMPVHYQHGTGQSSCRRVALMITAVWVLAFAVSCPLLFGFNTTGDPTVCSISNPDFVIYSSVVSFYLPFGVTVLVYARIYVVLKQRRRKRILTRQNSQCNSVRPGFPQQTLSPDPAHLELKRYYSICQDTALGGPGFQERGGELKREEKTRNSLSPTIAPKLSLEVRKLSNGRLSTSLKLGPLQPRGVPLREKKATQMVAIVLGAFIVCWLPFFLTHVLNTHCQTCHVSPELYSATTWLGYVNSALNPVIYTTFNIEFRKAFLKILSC
Chain of Sigma non-opioid intracellular receptor 1 (Q60492 whole entry): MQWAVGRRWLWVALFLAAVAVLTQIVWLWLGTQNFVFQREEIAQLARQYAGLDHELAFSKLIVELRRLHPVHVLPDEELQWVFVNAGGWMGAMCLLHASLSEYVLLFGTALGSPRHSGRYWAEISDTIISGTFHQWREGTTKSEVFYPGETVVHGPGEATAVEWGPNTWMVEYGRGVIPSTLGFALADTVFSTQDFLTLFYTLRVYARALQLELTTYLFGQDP
Chain of Sodium-dependent dopamine transporter (Homo sapiens, UniProt Q01959) (Q01959 whole entry): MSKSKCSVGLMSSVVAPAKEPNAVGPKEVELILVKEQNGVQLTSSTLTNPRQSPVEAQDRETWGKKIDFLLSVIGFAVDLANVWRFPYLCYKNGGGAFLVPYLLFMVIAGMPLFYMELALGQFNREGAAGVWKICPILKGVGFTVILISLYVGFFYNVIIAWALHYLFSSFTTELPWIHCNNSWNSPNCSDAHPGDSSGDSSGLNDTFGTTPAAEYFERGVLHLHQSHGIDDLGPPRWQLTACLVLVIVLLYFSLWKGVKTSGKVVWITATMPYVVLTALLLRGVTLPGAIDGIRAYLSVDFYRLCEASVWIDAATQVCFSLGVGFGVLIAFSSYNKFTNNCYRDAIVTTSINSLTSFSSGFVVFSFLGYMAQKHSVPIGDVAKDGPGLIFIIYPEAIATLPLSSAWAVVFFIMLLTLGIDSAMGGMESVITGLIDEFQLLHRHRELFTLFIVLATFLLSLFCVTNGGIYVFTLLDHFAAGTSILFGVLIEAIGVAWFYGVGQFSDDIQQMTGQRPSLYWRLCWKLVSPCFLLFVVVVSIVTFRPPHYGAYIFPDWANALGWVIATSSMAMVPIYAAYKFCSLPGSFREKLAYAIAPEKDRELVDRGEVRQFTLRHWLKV

Compound | Ki [1] | Ki [2] | Ratio Ki (Rattus norvegicus [3]) | Ratio Ki (Rattus norvegicus [4]) | Ki [7] | further results
CC(O)CN1CCN(C(=O)CSC(c2ccc(F)cc2)c2ccc(F)cc2)CC1 (stereo unspecified) | 0.214 µM | 11.4 µM | > 100 | > 100 |  | Stability [5]: Unstable
CCc1cc(Cl)c(OC)c(C(=O)NC[C@@H]2CCCN2CC)c1O [ETICLOPRIDE] |  |  |  |  |  | Ki (D(2) dopamine receptor [6]): 0.00026 µM; Ki (D(4) dopamine receptor): 0.0704 µM
CC(O)CN1CCN(C(=O)C[S+]([O-])C(c2ccc(F)cc2)c2ccc(F)cc2)CC1 (stereo unspecified) | 0.752 µM | 32.8 µM | > 100 | > 100 |  | 
Fc1ccc(C(SCCN2CCN(Cc3ccccc3)CC2)c2ccc(F)cc2)cc1 | 0.0074 µM | 0.949 µM | > 100 | > 100 | 8.24 µM | 
Fc1ccc(C(SCCN2CCN(CCCc3ccccc3)CC2)c2ccc(F)cc2)cc1 |  |  | > 100 | > 100 |  | 
[O-][S+](CCN1CCN(CCCc2ccccc2)CC1)C(c1ccccc1)c1ccccc1 (stereo unspecified) |  | 7.36 µM | > 100 | > 100 |  | 
Fc1ccc(C(SCCN2CCN(Cc3ccc(C(F)(F)F)cc3)CC2)c2ccc(F)cc2)cc1 | 0.0266 µM | 2.02 µM | > 100 | > 100 | 15.4 µM | 
Fc1ccc(C(SCCN2CCN(Cc3ccc(Cl)cc3)CC2)c2ccc(F)cc2)cc1 | 0.0193 µM | 0.905 µM | > 100 | > 100 | 7.41 µM | 
CC(O)CN1CCN(CCSC(c2cccc(Cl)c2)c2cccc(Cl)c2)CC1 (stereo unspecified) | 0.143 µM | 10.8 µM | > 100 | > 100 | 31.3 µM | 
CC(O)CN1CCN(CC[S+]([O-])C(c2cccc(Cl)c2)c2cccc(Cl)c2)CC1 (stereo unspecified) | 0.403 µM | 58.9 µM | > 100 | > 100 | > 50 µM | 
CC(O)CN1CCN(C(=O)C[S+]([O-])C(c2cccc(Cl)c2)c2cccc(Cl)c2)CC1 (stereo unspecified) | 1.38 µM |  | > 100 | > 100 | > 50 µM | 
Fc1ccc(CN2CCN(CCSC(c3ccc(F)cc3)c3ccc(F)cc3)CC2)cc1 | 0.00498 µM | 0.463 µM | > 100 | > 100 | 6.85 µM | 
CC(O)CN1CCN(CCSC(c2ccccc2)c2ccccc2)CC1 (stereo unspecified) |  |  | > 100 | > 100 |  | 
[O-][S+](CCN1CCN(CC(O)Cc2ccccc2)CC1)C(c1ccccc1)c1ccccc1 (stereo unspecified) |  |  | > 100 | > 100 |  | Stability [5]: Unstable
O=C(C[S+]([O-])C(c1ccc(F)cc1)c1ccc(F)cc1)N1CCN(Cc2ccc(Cl)cc2)CC1 (stereo unspecified) | 0.0563 µM | 9.46 µM | > 100 | > 100 | 63.5 µM | 
CCCN1CCN(C(=O)CSC(c2ccc(F)cc2)c2ccc(F)cc2)CC1 | 0.277 µM | 5.97 µM | > 100 | > 100 |  | 
[O-][S+](CCN1CCN(Cc2ccc(C(F)(F)F)cc2)CC1)C(c1ccc(F)cc1)c1ccc(F)cc1 (stereo unspecified) | 0.0394 µM | 6.8 µM | > 100 | > 100 | > 50 µM | Stability [5]: Unstable

Compound | Ki [1] | Ki [2] | Ratio Ki (Rattus norvegicus [3]) | Ratio Ki (Rattus norvegicus [4]) | Ki [7] | further results
O=C(CSC(c1ccc(F)cc1)c1ccc(F)cc1)N1CCN(Cc2ccc(F)cc2)CC1 | 0.0537 µM | 6.21 µM | > 100 | > 100 |  | 
CCCN1CCN(C(=O)C[S+]([O-])C(c2ccc(F)cc2)c2ccc(F)cc2)CC1 (stereo unspecified) | 0.279 µM | 14.5 µM | > 100 | > 100 |  | 
[O-][S+](CCN1CCN(Cc2ccc(Cl)cc2)CC1)C(c1ccc(F)cc1)c1ccc(F)cc1 (stereo unspecified) | 0.00762 µM | 4.94 µM | > 100 | > 100 | > 50 µM | Stability [5]: Unstable
CC(O)CN1CCN(CC[S+]([O-])C(c2ccc(F)cc2)c2ccc(F)cc2)CC1 (stereo unspecified) |  |  |  |  |  | Ki (D(2) dopamine receptor [6]): 0.298 µM; Ki (D(3) dopamine receptor): 0.48 µM; Ki (D(4) dopamine receptor): 3.82 µM; IC50 (D(2) dopamine receptor [8]): > 10 µM; Ki [9]: 9.17 µM; Ki [10]: 1.2 µM; half-life at 10 µM [11]: 1 h; remaining at 1 h, 10 µM [12]: > 95%; remaining at 70 min, 10 µM [13]: 50%
OC(Cc1ccccc1)CN1CCN(CCSC(c2ccc(F)cc2)c2ccc(F)cc2)CC1 (stereo unspecified) |  |  | > 100 | > 100 |  | 
c1ccc(CCCN2CCN(CCSC(c3ccccc3)c3ccccc3)CC2)cc1 |  |  | > 100 | > 100 |  | 
CC(O)CN1CCN(C(=O)CSC(c2cccc(Cl)c2)c2cccc(Cl)c2)CC1 (stereo unspecified) | 0.915 µM |  | > 100 | > 100 | > 50 µM | 
O=C(CSC(c1ccc(F)cc1)c1ccc(F)cc1)N1CCN(CCCc2ccccc2)CC1 | 0.0286 µM | 3.17 µM | > 100 | > 100 | 20.2 µM | 
[O-][S+](CCN1CCN(Cc2ccccc2)CC1)C(c1ccc(F)cc1)c1ccc(F)cc1 (stereo unspecified) | 0.0272 µM | 11.2 µM | > 100 | > 100 | 45.7 µM | 
O=C(C[S+]([O-])C(c1ccc(F)cc1)c1ccc(F)cc1)N1CCN(Cc2ccc(F)cc2)CC1 (stereo unspecified) | 0.0743 µM | 23.6 µM | > 100 | > 100 |  | Stability [5]: Unstable
O=C(C[S+]([O-])C(c1ccc(F)cc1)c1ccc(F)cc1)N1CCN(CCCc2ccccc2)CC1 (stereo unspecified) | 0.0376 µM | 1.32 µM | > 100 | > 100 | 12 µM | Stability [5]: Unstable
CC(O)CN1CCN(CC[S+]([O-])C(c2ccccc2)c2ccccc2)CC1 (stereo unspecified) |  |  | > 100 | > 100 |  | 
Fc1ccc(C(SCCNCCCc2ccccc2)c2ccc(F)cc2)cc1 |  |  |  |  |  | Ki (D(2) dopamine receptor [6]): 0.228 µM; Ki (D(3) dopamine receptor): 0.0659 µM; Ki (D(4) dopamine receptor): 0.0281 µM; Ki [14]: 0.159 µM; Activity [15]: Non-Toxic
O=C(CSC(c1ccc(F)cc1)c1ccc(F)cc1)N1CCN(Cc2ccc(Cl)cc2)CC1 | 0.0587 µM | 2.2 µM | > 100 | > 100 |  | 
[O-][S+](CCN1CCN(Cc2ccc(F)cc2)CC1)C(c1ccc(F)cc1)c1ccc(F)cc1 (stereo unspecified) | 0.00967 µM | 8.52 µM | > 100 | > 100 | > 50 µM | Stability [5]: Unstable
NC(=O)C[S@@+]([O-])C(c1ccccc1)c1ccccc1 [ARMODAFINIL] |  |  |  |  |  | Ki (D(2) dopamine receptor [6]): > 100 µM; Ki (D(3) dopamine receptor): 39 µM; Ki (D(4) dopamine receptor): > 100 µM; Ki [14]: > 100 µM; Activity [15]: Toxic; Activity [16]: Dose-dependent effect
CCCCN1C2CCC1CC(OC(c1ccc(F)cc1)c1ccc(F)cc1)C2 (stereo unspecified) | 0.0105 µM |  |  |  | 1.67 µM | Ki (D(2) dopamine receptor [6]): 0.0681 µM; Ki (D(3) dopamine receptor): 0.0344 µM; Ki (D(4) dopamine receptor): 0.583 µM; Ki [14]: 0.0024 µM
